Reference: ChEMBL document CHEMBL3997768, “The synthesis and antistaphylococcal activity of dehydroabietic acid derivatives: modifications at C12 and C7” (2017)
Converted amounts (≈) assume the structure as drawn. The source made the active and inactive calls. No rule for the calls is given here.

Key:
Assay type in all cases: functional
Staphylococcus aureus [1] = assay: Antibacterial activity against Staphylococcus aureus Newman after 18 hrs by two fold serial dilution method
How it was run: (§1)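 Strains were grown overnight at 37 °C in TSB without antibiotic, diluted 1000-fold, and grown 2–3 h to A600 0.6. They were then diluted 1:400 in fresh TSB. Compounds in DMSO were two-fold serially diluted to a final 0.39–50 and mixed with an equal volume of bacteria. A600 was read after 18 h. MIC is the lowest concentration inhibiting growth. Triplicate; vancomycin and tetracycline were positive controls.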

Escherichia coli = assay: Antibacterial activity against Escherichia coli AB1157 at 50 ug/ml after 18 hrs by two fold serial dilution method; how it was run: as §1
Staphylococcus aureus [2] = assay: Antibacterial activity against aminoglycosides/tetracycline-resistant Staphylococcus aureus NRS-1 after 18 hrs by two fold serial dilution method; details: NRS-1, 18 h
How it was run: (§2)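 Strains grown overnight at 37 °C in TSB without antibiotic. Cultures were diluted 1000-fold, grown at 37 °C for 2–3 h to A600 0.6, then diluted 1:400 in fresh TSB. Equal volumes of bacteria and two-fold serial DMSO dilutions (final 0.39–50) were mixed. A600 was read after 18 h. MIC was the lowest concentration inhibiting growth. Run in triplicate, with vancomycin and tetracycline controls.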

Staphylococcus aureus [3] = assay: Antibacterial activity against erythromycin-resistant Staphylococcus aureus NRS-70 after 18 hrs by two fold serial dilution method; details: NRS-70, 18 h; how it was run: as §2
Staphylococcus aureus [4] = assay: Antibacterial activity against oxacillin/tetracycline-resistant Staphylococcus aureus NRS-100 after 18 hrs by two fold serial dilution method; details: NRS-100, 18 h; how it was run: as §2
Staphylococcus aureus [5] = assay: Antibacterial activity against gentamicin-resistant Staphylococcus aureus NRS-108 after 18 hrs by two fold serial dilution method; details: NRS-108, 18 h; how it was run: as §2
Staphylococcus aureus [6] = assay: Antibacterial activity against linezolid-resistant Staphylococcus aureus NRS-271 containing phage type E-MRSA after 18 hrs by two fold serial dilution method; details: NRS-271, 18 h; how it was run: as §2

| SMILES | MIC (Staphylococcus aureus [1]) [µM] | Activity (Escherichia coli) | further results |
| --- | --- | --- | --- |
| CC(C)c1cc2c(cc1Br)[C@@]1(C)CCC[C@@](C)(C(=O)O)[C@@H]1C/C2=N\OCCCNC(=O)c1ccccc1F | 8.51 to 10.6 (≈ 5 to 6.25 µg/mL) | inactive |  |
| CC(C)c1cc2c(cc1Br)[C@@]1(C)CCC[C@@](C)(C(=O)O)[C@@H]1C/C2=N\OCCCNC(=O)C(C)(C)C | 72.8 to 91 (≈ 40 to 50 µg/mL) | inactive |  |
| CC(C)c1cc2c(cc1Br)[C@@]1(C)CCC[C@@](C)(C(=O)O)[C@@H]1C/C2=N\OCCCNC(=O)c1ccccc1 | 8.78 (≈ 5 µg/mL) | inactive |  |
| CC(=O)NCCO/N=C1\C[C@H]2[C@](C)(C(=O)O)CCC[C@]2(C)c2cc(Br)c(C(C)C)cc21 | > 101 | inactive |  |
| CC(C)c1cc2c(cc1Br)[C@@]1(C)CCC[C@@](C)(C(=O)O)[C@@H]1C/C2=N\OCCCNC(=O)c1c(F)c(F)c(F)c(F)c1F | 5.69 to 7.58 (≈ 3.75 to 5 µg/mL) | inactive |  |
| CC(C)c1cc2c(cc1Br)[C@@]1(C)CCC[C@@](C)(C(=O)O)[C@@H]1C/C2=N\OCCCNC(=O)C1CC1 | 56.2 to 75 (≈ 30 to 40 µg/mL) | inactive |  |
| CCCCCC(=O)NCCO/N=C1\C[C@H]2[C@](C)(C(=O)O)CCC[C@]2(C)c2cc(Br)c(C(C)C)cc21 | 13.6 to 18.2 (≈ 7.5 to 10 µg/mL) | inactive |  |
| CN(C)[C@@H]1C(O)=C(C(N)=O)C(=O)[C@@]2(O)C(O)=C3C(=O)c4c(O)cccc4[C@@](C)(O)[C@H]3C[C@@H]12 [TETRACYCLINE] | < 2.16 |  | MIC (Staphylococcus aureus [2]): > 56.2 µM; MIC (Staphylococcus aureus [3]): < 7.04 µM; MIC (Staphylococcus aureus [4]): < 7.04 µM; MIC (Staphylococcus aureus [5]): < 7.04 µM; MIC (Staphylococcus aureus [6]): < 7.04 µM |
| CC(C)c1cc2c(cc1Br)[C@@]1(C)CCC[C@@](C)(C(=O)O)[C@@H]1C/C2=N\OCCNC(=O)c1cccs1 | > 89 | inactive |  |
| CC(C)c1cc2c(cc1Br)[C@@]1(C)CCC[C@@](C)(C(=O)O)[C@@H]1C/C2=N\OCCNC(=O)Cc1ccc(C(F)(F)F)cc1 | 5.88 to 7.84 (≈ 3.75 to 5 µg/mL) | inactive |  |
| CC(C)c1cc2c(cc1Br)[C@@]1(C)CCC[C@@](C)(C(=O)O)[C@@H]1C/C2=N\OCCCNC(=O)c1ccccn1 | 21.9 (≈ 12.5 µg/mL) | inactive |  |
| CC(C)c1cc2c(cc1Br)[C@@]1(C)CCC[C@@](C)(C(=O)O)[C@@H]1C/C2=N\OCCCNC(=O)c1ccsc1 | 17.4 (≈ 10 µg/mL) | inactive |  |
| CC(C)c1ccc2c(c1)CC[C@H]1[C@](C)(C(=O)O)CCC[C@]21C [DEHYDROABIETIC ACID] | 41.6 to 66.6 (≈ 12.5 to 20 µg/mL) | inactive |  |
| CC(C)c1cc2c(cc1Br)[C@@]1(C)CCC[C@@](C)(C(=O)O)[C@@H]1C/C2=N\OCCCNC(=O)Cc1ccccc1 | 17.1 (≈ 10 µg/mL) | inactive |  |
| CC(C)c1cc2c(cc1Br)[C@@]1(C)CCC[C@@](C)(C(=O)O)[C@@H]1C/C2=N\OCCNC(=O)Cc1ccccc1C(F)(F)F | 7.84 (≈ 5 µg/mL) | inactive |  |
| CN[C@H](CC(C)C)C(=O)N[C@H]1C(=O)N[C@@H](CC(N)=O)C(=O)N[C@H]2C(=O)N[C@H]3C(=O)N[C@H](C(=O)N[C@H](C(=O)O)c4cc(O)cc(O)c4-c4cc3ccc4O)[C@H](O)c3ccc(c(Cl)c3)Oc3cc2cc(c3O[C@@H]2O[C@H](CO)[C@@H](O)[C@H](O)[C@H]2O[C@H]2C[C@](C)(N)[C@H](O)[C@H](C)O2)Oc2ccc(cc2Cl)[C@H]1O [VANCOMYCIN] | < 1.73 |  | MIC (Staphylococcus aureus [2]): 1.72 to 3.45 µM (≈ 2.49 to 5 µg/mL); MIC (Staphylococcus aureus [3]): < 1.72 µM; MIC (Staphylococcus aureus [4]): 0.86 to 1.72 µM (≈ 1.25 to 2.49 µg/mL); MIC (Staphylococcus aureus [5]): < 1.72 µM; MIC (Staphylococcus aureus [6]): < 1.72 µM |
| CC(C)c1cc2c(cc1Br)[C@@]1(C)CCC[C@@](C)(C(=O)O)[C@@H]1C/C2=N\OCCN | > 111 | inactive |  |
| CC(C)c1cc2c(cc1Br)[C@@]1(C)CCC[C@@](C)(C(=O)O)[C@@H]1C/C2=N\OCCNC(=O)c1ccco1 | 36.7 to 45.8 (≈ 20 to 25 µg/mL) | inactive |  |
| CC(C)c1cc2c(cc1Br)[C@@]1(C)CCC[C@@](C)(C(=O)O)[C@@H]1C/C2=N\OCCNC(=O)c1ccc[nH]1 | 5.75 to 9.18 (≈ 3.13 to 5 µg/mL) | inactive |  |
| CC(C)c1cc2c(cc1Br)[C@@]1(C)CCC[C@@](C)(C(=O)O)[C@@H]1C/C2=N\OCCNC(=O)Cc1cccc(C(F)(F)F)c1 | 5.88 to 7.84 (≈ 3.75 to 5 µg/mL) | inactive |  |
| COc1ccccc1C(=O)NCCO/N=C1\C[C@H]2[C@](C)(C(=O)O)CCC[C@]2(C)c2cc(Br)c(C(C)C)cc21 | 8.54 to 10.7 (≈ 5 to 6.25 µg/mL) | inactive |  |
| CC(C)c1cc2c(cc1Br)[C@@]1(C)CCC[C@@](C)(C(=O)O)[C@@H]1C/C2=N\OCCNC(=O)c1ccccc1 | 18 to 22.5 (≈ 10 to 12.5 µg/mL) | inactive |  |
| CC(C)c1cc2c(cc1Br)[C@@]1(C)CCC[C@@](C)(C(=O)O)[C@@H]1C/C2=N\OCCCNC(=O)c1cccs1 | > 86.9 | inactive |  |
